Assay outcomes: PubChem BioAssay, several laboratories
In the library only some 1.5% were active in any assay of this set; here they are far more common.
TNF death inh – inhibitors of TNF-alpha triggered necroptosis, primary screen, cell-based, Jurkat FADD-/-, single concentration. AID 463075, 2010. 220,000 tested, 0.068% active. activation (protection from cell death), % at 10 µM. Jurkat FADD-/- TNF necroptosis rescue, ATP luminescence, 24 h; 0 = TNF only, 100 = no-TNF cells;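 active = activation, meaning protection from cell death, of at least 50% relative to plate controls; inactive = activation below 50%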;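 note: necroptosis triggered by 40 ng/mL TNF-alpha added together with compound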
S1P4 antagonist – S1P4 receptor antagonists, primary screen, cell-based; inhibition, % at 4.98 µM; S1P4-expressing cells, antagonist mode, reporter read-out; Sphingosine 1-phosphate receptor 4 (Homo sapiens), O95977; AID 1510, 2009; 220,000 tested, 0.26% active; in the data active = inhibition above about 29%;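 note: 0% = wells stimulated with agonist and 100% = vehicle wells without agonist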
Target sequence (O95977 whole entry, looked up): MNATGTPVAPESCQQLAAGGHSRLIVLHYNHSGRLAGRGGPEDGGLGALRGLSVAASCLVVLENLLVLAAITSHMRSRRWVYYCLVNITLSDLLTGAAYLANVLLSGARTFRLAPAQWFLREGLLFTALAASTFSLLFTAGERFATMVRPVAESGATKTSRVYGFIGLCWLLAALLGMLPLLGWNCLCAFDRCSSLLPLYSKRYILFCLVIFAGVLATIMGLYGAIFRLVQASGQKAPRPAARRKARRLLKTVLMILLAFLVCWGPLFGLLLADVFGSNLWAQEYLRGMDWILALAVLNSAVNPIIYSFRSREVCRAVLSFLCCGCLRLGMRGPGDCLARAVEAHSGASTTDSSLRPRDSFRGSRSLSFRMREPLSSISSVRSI
Dynein cargo inh – inhibitors of GR-EGFP nuclear translocation, primary screen, dynein cargo transport inhibitor project, imaging, high-content, 3617.4 mouse cells. test concentration mostly 20 µM; stimulated with dexamethasone, 1 µM; hits give low values. z-score, hits read low. 220,000 tested, 0.47% active;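 active = plate z-score of nuclear minus cytoplasmic receptor signal below a set negative limit, without overly bright fluorescence or cell loss, cut at about -3.5 in these data, passing the limit was not always enough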;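 note: z-score of nuclear minus cytoplasmic ring GR-EGFP intensity difference per well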
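Also added: dexamethasone, 1.0 µM final. Medium: tet-free, stripped-serum medium. Detection: fixed, Hoechst-stained cells imaged at 10x for EGFP. Read-out: nuclear-to-cytoplasmic GR-EGFP distribution per well. Times: induction 48 h, compound 1 h, agonist 30 min.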
Tb hexokinase – Trypanosoma brucei hexokinase 1 inhibitors, primary screen, biochemical, G6PDH-coupled NADH absorbance, MLSCN library; hexokinase 1 [Trypanosoma brucei]; recombinant TbHK1, G6PDH-coupled NADH A340; inhibition, % at 10 µM; 220,000 tested, 0.11% active; AID 1430, 2008;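 active = inhibition of 50% or more in the single-dose primary screen; inactive = inhibition below 50%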
L929 necroptosis – inhibitors of zVAD-triggered necroptosis, primary screen, L929 cells; L929 zVAD necroptosis rescue, ATP luminescence, 24 h; with zVAD 60 µM; viability rescue, % at 10 µM; 220,000 tested, 0.38% active; AID 1377, 2008;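 active = activation, scaled between plate controls, above about 75%, limit read from the data; inactive = activation under that limit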;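 note: 0% = zVAD with DMSO and 100% = DMSO alone without zVAD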
S1P4 ag – S1P4 receptor agonists, primary screen, cell-based. S1P4-expressing cell line, agonist reporter assay. activation, % at 4.98 µM. AID 1509, 2009. 220,000 tested, 0.35% active. Sphingosine 1-phosphate receptor 4 (Homo sapiens), O95977; in the data active = activation above about 11%;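 note: 0% = DMSO vehicle and 100% = reference agonist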
Dynein inh conf – dynein cargo transport inhibitors, GR-EGFP translocation, confirmation, imaging, high-content imaging, GR-EGFP cells. shares compounds with Dynein cargo inh. 3617.4 GR-EGFP nuclear translocation imaging, dexamethasone-induced. calls only at 20 µM. 1,000 tested, 69% active. AID 463116, 2010;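 active = inhibition of receptor movement into the nucleus at or above a set limit in both runs, with normal cell brightness and cell count; inconclusive = limit reached in only one run, brightness and count normal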;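 note: dexamethasone at 1 µM final in well for 30 min; nuclear minus cytoplasmic GR-EGFP mean intensity difference in channel 2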
An asterisk follows results filed as active; i = inactive; ? = inconclusive; . = no result given; + = active, no number.

SMILES | TNF death inh | S1P4 antagonist | Dynein cargo inh | Tb hexokinase | L929 necroptosis | S1P4 ag | Dynein inh conf
CC(CC(=O)O)CC(=O)Nc1ccc(Br)cc1 (configuration not stated) | 2 | -6 | 0.98 | -8 | -1 | -1 | .
CCOc1ncccc1C(=O)OCC(=O)N(CC(C)C)C1CCS(=O)(=O)C1 (configuration not stated) | 1 | -21 | -0.13 | -1 | 0 | 0 | .
NS(=O)(=O)c1ccc(CNC(=O)CCSCCC(=O)NCc2ccc(S(N)(=O)=O)cc2)cc1 | 1 | -8 | 0.023 | 5 | 1 | 2 | .
CCOC(=O)c1ccc(N=c2sc(C(=O)OC)cc(=O)n2Cc2ccco2)cc1 | -14 | 14 | -6.3* | -6 | -1 | -1 | +
c1ccc(Cc2noc(CN3CCN(CCOc4ccccc4)CC3)n2)cc1 | 0 | -12 | -0.56 | 0 | -1 | 0 | .
Cc1nn(-c2ccccc2)c(Cl)c1CN(C(=O)CCl)c1ccc(Cl)cc1 | -13 | 28 | -3.9* | -3 | 5 | 0 | +
Cc1ccc(-n2c(SCC(=O)N(C)C3CCS(=O)(=O)C3)nc3ccccc3c2=O)cc1 (configuration not stated) | -1 | -23 | -0.18 | -4 | -1 | 0 | .
O=C1/C(=C/c2ccc(N3CCCC3)cc2)NC(=S)N1C1CC1 | -4 | 13 | -5 | -9 | 1 | -5 | +
CC(C)(C)OC(=O)NCCc1nnc(S(=O)(=O)Cc2ccc(Cl)cc2Cl)o1 | -6 | -17 | -6.3* | 4 | 0 | -1 | ?
CCOCC(=O)Nc1nc2ccc(OC)cc2s1 | 11 | -9 | 0.087 | -2 | 25 | -1 | .
Cc1ccc(S(=O)(=O)/N=C(\Sc2ccccc2)c2ccccc2)cc1 | -12 | -3 | -3.5* | 6 | 0 | -2 | +
COc1cc(-c2nc3cccc(C)n3c2NCC2CCCO2)ccc1O (configuration not stated) | -4 | 0 | -0.01 | -5 | -1 | 1 | .
Nc1ccc(O)cc1C(=O)OCC(=O)c1ccc(C2CCCCC2)cc1 | -11 | 8 | -3.5* | -1 | 0 | 1 | +
CCCn1nc(-c2ccccc2)c2nc3ccccc3nc21 | -3 | -24 | -4.5 | -9 | 0 | 3 | i
Cc1ccc(S(=O)(=O)N[C@@H](Cc2ccccc2)C(=O)CCl)cc1 | -18 | -3 | -4.5* | 5 | 6 | 1 | i
Cc1cc(C)cc(N=Cc2[nH]c3ccc(Br)c(Cl)c3c2O)c1 | -1 | -6 | -9.1 | 0 | 1 | 2 | +
CCCc1cc(NCCCO)n2c(nc3ccccc32)c1C#N | -1 | -35 | 0.46 | -12 | 5 | 0 | .
CCc1ccc(OCC(=O)N(CC)CC)cc1 | 1 | 5 | -0.67 | 3 | 1 | 2 | .
CCOC(=O)c1c(NC(=S)N2CCCCC2)sc2c1CCN(C(=O)OCC)C2 | -1 | 3 | -3.6* | -24 | -1 | -1 | +
O=C(Nc1ccc(F)cc1)Nc1ccc([N+](=O)[O-])cn1 | 1 | -15 | 0.18 | 3 | 7 | 1 | .
Nc1c(C(=O)c2ccc(Cl)cc2)sc2nsc(SCCN3CCOCC3)c12 | -3 | 16 | -10 | -11 | 3 | -1 | i
CC1(C)CC(=O)C(=Cc2cn(-c3ccccc3)nc2-c2ccc(Cl)cc2)C(=O)C1 | -14 | -15 | -0.84 | -4 | 0 | -1 | .
O=C(c1ccccc1)c1cc(Cl)ccc1N1C(=O)C=CC1=O | -1 | 5 | -4.5* | 4 | 0 | 0 | +
Cc1onc(-c2ccccc2)c1-c1nc2ccccc2c(=O)o1 | -15 | -2 | -0.2 | 2 | -1 | 1 | .
COc1cccc(N(C(=O)CCl)C(C(=O)NCCc2ccccc2)c2cccs2)c1 (configuration not stated) | -13 | -13 | -5.5* | 4 | 0 | 0 | +
SMILES | TNF death inh | S1P4 antagonist | Dynein cargo inh | Tb hexokinase | L929 necroptosis | S1P4 ag | Dynein inh conf
Cc1ccc(NC(=O)NNC(=O)c2snnc2C)cc1 | 0 | -8 | -0.77 | -10 | 4 | 0 | .
C=CCn1cc(C(=O)OCC)c(=O)c2cc(F)c(F)cc21 | 1 | 10 | -0.62 | 5 | 0 | 0 | .
CCn1c(C)c(CS(=O)(=O)c2ccccc2)[nH]c1=O | 0 | -16 | -5.6* | 0 | 6 | 0 | +
Cc1ccc(S(=O)(=O)Nc2cc(=O)[nH]c(SCC(=O)Nc3cccc(C)c3)n2)cc1 | 2 | -3 | -0.25 | -6 | 0 | 2 | .
COc1ccc(/C=c2\s/c(=C/C(=O)c3ccc(C)cc3)[nH]c2=O)cc1OC | 4 | -15 | -6.6 | -17 | 3 | 1 | i
Cc1nnc(Sc2cc(NCCCO)c([N+](=O)[O-])c3nonc23)s1 | -18 | -7 | 1.5 | -12 | 25 | 2 | .
CC[n+]1c(/C=C2\Sc3ccccc3N2C)ccc2cccc(C)c21 | -17 | -19 | -8.5* | -10 | 23 | -1 | +
O=C1C(Cl)=C(Nc2ccccc2)C(=O)c2ccccc21 | -2 | -9 | -0.77 | -15 | 2 | 1 | .
O=C(NCc1csc2ccccc12)Nc1cc(Cl)cc(Cl)c1 | 4 | 4 | -0.32 | -5 | 1 | -1 | .
COc1cccc(S(=O)(=O)NCc2ccc(C(=O)Nc3ccc(Cl)c(Cl)c3)cc2)c1 | 0 | 6 | 0.13 | 0 | -1 | -2 | .
CC1(C)Cc2c(C#N)c(NC3CCCCC3)nc(-c3ccco3)c2CO1 | 1 | -8 | -4.3* | 4 | 0 | -1 | i
NC(=O)[C@@H]1CC2(CC(c3cccc(NC(=O)[C@@H]4CCC(=O)N4)c3)=NO2)CN1C(=O)Cc1ccc([N+](=O)[O-])cc1 (some centres not stated) | 1 | . | -0.16 | -4 | 0 | . | .
O=C1ON=C(c2ccc(Cl)cc2)/C1=C/c1ccc(O)cc1 | 0 | 21 | -5* | -26 | 0 | 0 | +
CC(=O)OCCCNc1cc(SCc2ccco2)c2nonc2c1[N+](=O)[O-] | -1 | -17 | -5.5* | -11 | 0 | 0 | +
COc1cc(/C=C(/C(=O)c2cccs2)c2nc3ccccc3[nH]2)cc(OC)c1O | -14 | 27 | -4.6* | -30 | 64 | 1 | +
CCN(CC)c1ccc2cc(-c3nc4ccccc4n3C)c(=O)oc2c1 | -10 | 1 | 1.7 | -4 | -1 | 3 | .
